Screens as filed in PubChem.
A selection: hits, their analogues and other compounds. The true share with any hit is near 1.3%.
CASP6 VEID inh: human caspase-6 inhibitors, primary screen, biochemical, VEID-R110 fluorescence, single point, set 2; P55212; purified caspase-6, Z-VEID-R110 cleavage fluorescence; inhibition, % at 12.5 µM; 350,000 tested, 0.53% active;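 active = mean inhibition across replicates at least about 35%, with every replicate also reaching that limit, limit read from the data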;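 note: 0% = median of neutral control wells and 100% = no fluorescence left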
Target sequence (P55212 24-179 limits assumed): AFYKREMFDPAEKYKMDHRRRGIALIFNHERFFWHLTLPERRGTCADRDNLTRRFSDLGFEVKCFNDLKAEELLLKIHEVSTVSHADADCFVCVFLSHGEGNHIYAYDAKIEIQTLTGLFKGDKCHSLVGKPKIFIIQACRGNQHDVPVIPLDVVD
Target sequence (P55212 194-293 limits assumed): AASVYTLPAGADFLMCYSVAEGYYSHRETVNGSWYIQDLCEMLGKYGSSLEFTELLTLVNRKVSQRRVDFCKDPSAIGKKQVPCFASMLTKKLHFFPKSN
TDP2 inh: human TDP2 enzyme inhibitors, primary screen, biochemical, epi absorbance, recombinant enzyme; T5PNP hydrolysis, p-nitrophenol absorbance 415 nm; 370,000 tested, 0.34% active; inhibition, % at 12.8 µM;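 active = inhibition above the mean of all tested compounds plus 3 SD, set per campaign, cut at about 25% in these data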;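 note: 0% = DMSO with enzyme and 100% = buffer with substrate but no TDP2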
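Material: recombinant human TDP2; quantity: TDP2 enzyme at 120 nM final; medium: Tris-HCl pH 7.5 with MgCl2; compound: single concentration, 12.8 µM nominal, with 1% DMSO; incubation: 2 h enzyme incubation at 37 °C; signal: epi absorbance; measure: percent inhibition; benchmarks: high control without enzyme, low control DMSO plus TDP2; repeats: singlicate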
ASAP1 GAP inh: inhibitors of human ASAP1 ArfGAP activity, primary screen, biochemical, fluorescence polarization | Arf-GAP with SH3 domain, ANK repeat and PH domain-containing protein 1 (Homo sapiens), … | ASAP1-stimulated ARF1 GTP hydrolysis, GDP FP detection | 360,000 tested, 0.19% active | inhibition, % at 16.5 µM | AID 624377, 2012; in the data active = inhibition above about 25%;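 note: 0% = vehicle with enzyme and substrate and 100% = no enzyme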
ARFGAP1 inh: inhibitors of rat ARFGAP1 GAP activity, primary screen, biochemical, fluorescence polarization, GDP tracer; inhibition, % at 16.5 µM; ADP-ribosylation factor GTPase-activating protein 1 (Rattus norvegicus), Q62848; Arfgap1-stimulated ARF1 GTP hydrolysis, GDP FP detection; AID 651572, 2012; 360,000 tested, 0.26% active;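 active = inhibition above a per-plate limit, mean inhibition of low control wells plus 3 SD, cut at about 25% in these data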;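 note: 0% = DMSO wells with enzyme and 100% = wells lacking Arfgap1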
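Material: rat Arfgap1 catalytic domain, aa 1-136; also added: human ARF1(Δ1-17)-GTP substrate; compound dosing: one concentration, 16.5 µM, DMSO 1.26%; incubation: GTP hydrolysis reaction 2 h at 25 °C; measured by: Tracer-displacement fluorescence polarization with EDTA stop, 620/688 nm; evaluation: % inhibition from polarization; repeats: one replicate per compound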
LEDGF integ inh: blockers of LEDGF/p75-dependent integrase strand transfer – biochemical, TR-FRET, high throughput, primary screen. HIV-1 integrase (with human LEDGF/p75). TR-FRET IN-LEDGF/p75 DNA integration, Eu/Cy5. inhibition, % at 3.7 µM. 370,000 tested, 0.64% active. AID 743269, 2014;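 active = inhibition above the screen-wide mean plus 3 SD, cut at about 13% in these data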;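 note: signal is the Cy5 over europium emission ratio at 671 and 618 nm; 0% = plate median of compound wells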
ARFGAP1 inh conf: ARFGAP1 inhibitor hit confirmation, biochemical, fluorescence polarization, triplicate. inhibition, % at 16.5 µM. 890 tested, 30% active. shares compounds with ARFGAP1 inh. ARFGAP1-stimulated ARF1 GTP hydrolysis, GDP tracer FP;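 active = average inhibition over triplicates above the hit cutoff set in the earlier primary screen, cut at about 25% in these data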;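 note: 0% = Arfgap1 plus ARF1-GTP with DMSO and 100% = wells lacking Arfgap1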
Target sequence (Q62848 whole entry, looked up): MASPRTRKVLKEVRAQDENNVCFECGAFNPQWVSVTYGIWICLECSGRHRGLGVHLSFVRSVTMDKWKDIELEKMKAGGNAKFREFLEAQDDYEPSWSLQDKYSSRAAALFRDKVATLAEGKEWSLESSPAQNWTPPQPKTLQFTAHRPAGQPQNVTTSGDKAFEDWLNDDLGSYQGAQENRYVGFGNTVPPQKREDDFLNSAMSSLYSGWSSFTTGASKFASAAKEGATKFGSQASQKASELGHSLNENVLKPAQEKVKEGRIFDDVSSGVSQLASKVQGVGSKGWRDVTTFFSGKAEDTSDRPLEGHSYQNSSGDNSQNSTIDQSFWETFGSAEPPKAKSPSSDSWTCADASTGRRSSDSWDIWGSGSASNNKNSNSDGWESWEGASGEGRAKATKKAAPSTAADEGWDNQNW
Numbers without * were called inactive; . = no result given; + = active, no number.

SMILES | CASP6 VEID inh | TDP2 inh | ASAP1 GAP inh | ARFGAP1 inh | LEDGF integ inh | ARFGAP1 inh conf
N#Cc1ccsc1NC(=O)COC(=O)c1ccc2ccccc2c1 | . | 11 | 23 | 27* | 0 | 20
CCc1ccc(NC2=CC(=O)C(=O)c3ccccc32)cc1 | 29 | 24 | 14 | 4 | 11 | .
N#Cc1sc2nc(C3CC3)cc(-c3ccccc3)c2c1N | -1 | -1 | 2 | -2 | 1 | .
CN1C(=O)c2ccc(NC(=O)c3c(C(=O)O)cccc3[N+](=O)[O-])cc2C1=O | -3 | -11 | 3 | 26* | -9 | 4
CCCc1nnc(NC(=O)CCC(=O)N2CCCCCC2)s1 | . | 2 | 2 | 6 | 0 | .
O=C(Nc1ccccc1N1CCCC1)c1ccc(Cl)cc1Cl | 0 | -13 | -18 | 30* | -1 | -4
COCC(=O)N1[C@H](C#N)[C@@H](c2ccccc2)[C@H]1CO | -1 | . | . | . | . | .
CCOc1ccc(CCN2C(=S)N([C@@H](Cc3ccc(O)cc3)CN3CCC[C@@H]3CN3C(=S)NC[C@@H]3Cc3ccc(O)cc3)C[C@@H]2Cc2ccc(O)cc2)cc1 | 1 | -2 | 12 | 26* | -3 | 10
Cc1ccc(C)c(/C=C/C(=O)c2ccccc(=O)c2O)c1 | . | 0 | 3 | -8 | 10 | .
c1ccc2c(N3CCCCC3)ncnc2c1 | . | 0 | -5 | 27* | 1 | -2
Cc1onc(-c2ccccc2Cl)c1C(=O)N1CCC(C(N)=O)CC1 | 1 | -19 | -9 | 32* | -8 | 1
CCOC(=O)Cc1csc(N/C(=N/S(=O)(=O)c2ccc(F)cc2F)c2ccccc2)n1 | . | -1 | 13 | + | 3 | 5
COc1ccc(C(=O)N2CCC(C)(C(=O)O)C2)c(OC)c1 (stereo unspecified) | 2 | 4 | 4 | 26* | -3 | -5
CNC(=O)[C@@H]1C[C@H]1[C@@H](NC(=O)OCc1ccccc1)c1ccccc1 | -2 | -4 | 4 | 25* | -2 | 2
O=C1CCN(C(=O)Nc2ccccc2Cl)N1 | . | 2 | -10 | 1 | -1 | .
O=[N+]([O-])c1cccc(-n2cc3ccc([N+](=O)[O-])cc3n2)c1 | 0 | 0 | 18 | 40* | 1 | 45*
Cc1cc(C)cc(NC(=O)CSc2cc(C(=O)c3nccn3C)c3ccccc3n2)c1 | . | 0 | -9 | 25* | 2 | 6
CCOC(=O)c1ccc(-c2c(-c3ccccc3OC)oc3ccccc23)cc1F | -2 | -17 | 1 | -1 | 0 | .
CS(=O)(=O)N1CCCC(C(=O)NCc2ccc(F)cc2)C1 (stereo unspecified) | . | 0 | -6 | 27* | 1 | 3
N/C(=N\N=C\c1cccs1)SC1CC(=O)N(c2ccc(Br)cc2)C1=O (stereo unspecified) | 2 | -3 | 0 | 5 | 5 | .
COCCCNc1nc2nonc2nc1NCCSC | -4 | 10 | -8 | 0 | 3 | .
CCOc1ccccc1N1CCN(C2=C(NS(=O)(=O)c3cccs3)C(=O)c3ccccc3C2=O)CC1 | . | 5 | -4 | 3 | 2 | .
O=C(Nc1ccc(Oc2cccc3ccccc23)cc1)c1ccco1 | . | -4 | -7 | 28* | 1 | 12
O=c1c(C(c2ccc(F)cc2)c2c(O)nc3n(c2=O)CCS3)c(O)nc2n1CCS2 | 1 | -10 | -16 | 26* | 4 | 0
COc1ccc(NC(=O)CN2C(=O)C(C)Oc3ccccc32)c(OC)c1 (stereo unspecified) | . | -3 | -5 | -2 | 1 | .
SMILES | CASP6 VEID inh | TDP2 inh | ASAP1 GAP inh | ARFGAP1 inh | LEDGF integ inh | ARFGAP1 inh conf
COc1ccc2oc(C(=O)OCC(=O)N3CC(C)OC(C)C3)c(C)c2c1 (stereo unspecified) | 31 | -2 | 11 | 25* | 4 | 13
C[C@H](CO)N1C[C@H](C)[C@H](CN(C)C(=O)Nc2cccc(F)c2)Oc2cc(C#CC3(O)CCCC3)ccc2S1(=O)=O | 0 | -7 | 5 | 29* | -2 | 5
NS(=O)(=O)c1ccc(Nc2ccc3cc(S(=O)(=O)N4CCCCC4)ccc3n2)cc1 | 7 | -24 | 24 | 47* | 2 | 52*
Cc1ccc(-n2nc3c(c2NC(=O)C2CC2)CS(=O)(=O)C3)cc1C | 0 | 2 | 13 | 10 | -1 | .
Cc1cc(NC(=O)COc2ccccc2)n(-c2ccccc2)n1 | . | 4 | 2 | 2 | 1 | .
O=C(CN1C(=O)c2ccccc2S1(=O)=O)c1ccccc1Cl | -2 | 3 | -3 | 5 | 4 | .
O=C(CSCc1ccc(F)cc1)Nc1ccccc1C(=O)N1CCOCC1 | . | -2 | -4 | -10 | 2 | .
CCOC(=O)CN1Cc2cccc(C(=O)O)c2C1=O | 1 | -6 | 0 | 25* | 1 | 1
O=C(Nc1ccccc1[N+](=O)[O-])c1cc(S(=O)(=O)N2CCOCC2)cs1 | -4 | 1 | 10 | -5 | -1 | .
O=C(N/N=C/C1CC=CCC1)c1ccccc1O (stereo unspecified) | . | 0 | 0 | 1 | -1 | .
NS(=O)(=O)c1ccc(CNC(=S)NC2CCCC2)cc1 | 1 | 10 | 7 | 29* | 0 | 5
CC(=O)Nc1ccc(-c2csc(NC(=O)Cc3cccc(F)c3)n2)cc1 | 2 | 1 | 12 | 31* | 1 | 13
Cc1cccc(C)c1OCCOC(=O)c1cccc(S(=O)(=O)N2CCOCC2)c1 | 1 | 6 | -8 | 4 | -2 | .
O=[N+]([O-])c1cccnc1C1OCCO1 | 2 | 5 | 0 | -3 | 0 | .
Cc1ccc(SCC(=O)NCCc2ccccc2)cc1 | 2 | 6 | -4 | -6 | 1 | .
COc1ccc(NC(=O)COC(=O)c2c3c(nc4ccccc24)CCCC3)cc1Cl | . | 2 | 0 | 27* | 2 | 14
O=C(NCCCO)C(=O)Nc1cc2c3c(c1)CCC(=O)N3CCC2 | -2 | -14 | -2 | 27* | 0 | 0
